pKd: −log10 of the molar value. Entries after “also recorded” stand apart in the source; their conditions may differ. Like-named read-outs stand apart in the source and are kept apart here.
Columns and labels:
[1] = tested on: McpA/TlpA receptor chimeras in SQR9Δ8mcp; experiment: Chemotaxis of McpA receptor chimera strains compared; format: cell-based, Bacillus velezensis SQR9; conditions: strains with chimeras McpA_distal (M1) and McpA_proximal (M2)
Procedure, shortened: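 Chimeric receptors (McpA or TlpA LBD modules swapped) integrated at amyE of SQR9Δ8mcp; strains grown at 30 °C in low-salt LB. Microfluidic SlipChip run with 13 parallel units as duplicates: channels BSA-coated (10 mg/mL, 5 min); compound, cells and buffer in top, middle and bottom wells; 30 min in the dark. Cells counted by fluorescence microscopy; I30 = Ne/(Ne+Nc); attraction when above 0.6.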

McpA-LBD [2] = conditions: cited from earlier work
McpA-LBD (A36-L277) [3] = molecular target: T1, McpA-LBD (A36-L277) (Bacillus velezensis, UniProt A7Z835); experiment: Biolayer interferometry; format: binding, Bacillus velezensis SQR9
T1 sequence (A7Z835 36-277): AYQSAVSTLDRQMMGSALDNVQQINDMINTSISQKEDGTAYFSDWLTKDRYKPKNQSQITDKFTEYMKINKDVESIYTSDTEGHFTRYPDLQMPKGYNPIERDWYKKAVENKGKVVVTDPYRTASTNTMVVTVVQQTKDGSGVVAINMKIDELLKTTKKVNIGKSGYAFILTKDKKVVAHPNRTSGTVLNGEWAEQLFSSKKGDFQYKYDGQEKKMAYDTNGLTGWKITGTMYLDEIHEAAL

McpA-LBD (A36-L277) [4] = molecular target: T1, McpA-LBD (A36-L277); experiment: Surface plasmon resonance; format: binding, Bacillus velezensis SQR9; conditions: SPR, compounds at 200 μM and 2 mM
McpA-LBD [5] = conditions: cited from earlier work; remark: listed apart in the source

Row | Compound | McpA-LBD module on which chemotaxis relies [1] | interaction with McpA-LBD observed (McpA-LBD (A36-L277) [3]; BLI) | other results
1 | O=C(O)CC(O)(CC(=O)O)C(=O)O [Citric acid] | sensed by the membrane-proximal module | – | direct binding to McpA-LBD (McpA-LBD [2]): direct binding
2 | OC[C@@H](O)[C@@H](O)[C@@H](O)CO [Ribitol] | – | interaction; also recorded: directly bound | pKd (McpA-LBD (A36-L277) [3]): 5.36
3 | N[C@@H](CO)C(=O)O [Serine] | – | – | binding to McpA-LBD (McpA-LBD (A36-L277) [4]): binding for all ligands, except for serine and fucose
4 | O=C[C@H](O)[C@@H](O)[C@@H](O)[C@H](O)CO [Galactose] | – | – | direct binding to McpA-LBD (McpA-LBD [5]): no direct binding
5 | N[C@@H](Cc1ccc(O)cc1)C(=O)O [Tyrosine] | sensed by the membrane-proximal module | interaction | –
6 | OC[C@H]1OC(O)[C@@H](O)[C@@H](O)[C@@H]1O (stereo partly shown) [Mannose] | – | interaction | –
7 | C[C@H](O)[C@@H](O)[C@@H](O)[C@H](O)C=O [Fucose] | – | interaction; also recorded: directly bound | binding to McpA-LBD (McpA-LBD (A36-L277) [4]): binding for all ligands, except for serine and fucose
8 | O=C[C@H](O)[C@H](O)[C@H](O)CO [Ribose] | – | interaction; also recorded: directly bound | pKd (McpA-LBD (A36-L277) [3]; BLI, McpA-LBD (A36-L277), 25 °C, 1:1 binding model): 5.71

Further lines, with some results ahead:

Row | McpA-LBD module on which chemotaxis relies [1] | Compound | interaction with McpA-LBD observed (McpA-LBD (A36-L277) [3]; BLI) | other results
9 | sensed by the membrane-proximal module | O=C(O)CCC(=O)O [Succinic acid] | – | –
10 | sensed by the membrane-proximal module | N[C@@H](CC(=O)O)C(=O)O [Aspartic acid] | – | direct binding to McpA-LBD (McpA-LBD [2]): direct binding
11 | sensed by the membrane-proximal module | N[C@@H](CCC(=O)O)C(=O)O [Glutamic acid] | – | –
12 | sensed by the membrane-proximal module | O=C(O)CC(O)C(=O)O (stereo not shown) [Malic acid] | – | –
13 | sensed by the membrane-proximal module | O=C(O)C(=O)O [Oxalic acid] | – | –

— publication PMC9303924 (Proceedings of the National Academy of Sciences of the …, 2022)
